Each structure is given as a SMILES string.

Telomerase reverse transcriptase, sequence (O14746 whole entry): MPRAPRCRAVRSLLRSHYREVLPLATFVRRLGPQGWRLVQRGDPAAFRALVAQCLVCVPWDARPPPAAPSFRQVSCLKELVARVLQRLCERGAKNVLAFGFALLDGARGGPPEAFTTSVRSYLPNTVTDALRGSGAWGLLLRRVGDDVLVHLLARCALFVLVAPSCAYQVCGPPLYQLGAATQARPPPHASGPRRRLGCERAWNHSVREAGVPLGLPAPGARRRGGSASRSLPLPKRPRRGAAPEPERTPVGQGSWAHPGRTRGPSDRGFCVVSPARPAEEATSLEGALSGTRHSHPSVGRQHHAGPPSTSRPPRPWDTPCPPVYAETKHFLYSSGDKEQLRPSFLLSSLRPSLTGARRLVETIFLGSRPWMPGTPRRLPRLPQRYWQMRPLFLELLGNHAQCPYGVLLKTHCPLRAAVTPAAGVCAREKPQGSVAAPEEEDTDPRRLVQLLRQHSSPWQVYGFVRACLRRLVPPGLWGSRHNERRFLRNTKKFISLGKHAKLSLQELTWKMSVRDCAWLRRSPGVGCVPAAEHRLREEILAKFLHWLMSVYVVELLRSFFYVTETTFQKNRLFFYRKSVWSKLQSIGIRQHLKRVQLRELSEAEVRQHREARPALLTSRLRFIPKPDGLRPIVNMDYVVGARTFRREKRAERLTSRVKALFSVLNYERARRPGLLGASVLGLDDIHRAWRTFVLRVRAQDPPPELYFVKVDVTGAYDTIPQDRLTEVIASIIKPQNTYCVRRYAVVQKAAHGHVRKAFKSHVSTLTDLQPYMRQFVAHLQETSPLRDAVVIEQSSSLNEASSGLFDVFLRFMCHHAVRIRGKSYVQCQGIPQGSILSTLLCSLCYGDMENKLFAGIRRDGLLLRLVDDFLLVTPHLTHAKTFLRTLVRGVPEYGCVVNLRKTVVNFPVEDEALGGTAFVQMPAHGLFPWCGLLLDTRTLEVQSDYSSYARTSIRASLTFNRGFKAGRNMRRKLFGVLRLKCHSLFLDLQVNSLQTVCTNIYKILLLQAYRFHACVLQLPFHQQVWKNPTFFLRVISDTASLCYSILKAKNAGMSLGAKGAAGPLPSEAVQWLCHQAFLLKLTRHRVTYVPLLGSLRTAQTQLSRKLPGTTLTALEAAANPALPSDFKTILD

The first test deals with SGC-7901. Nature of the test: Cytotoxicity against human SGC7901 cells after 48 hrs by MTT assay. The class given is functional, cell-based. As to conditions: SGC-7901, 48 h. The essentials:
(§1)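 Log-phase tumor cells grown in RPMI 1640 with 10% FBS, diluted to 3 × 10⁴ cells/mL, and seeded in 96-well plates. Plates were held 24 h at 37 °C in 5% CO₂, then compounds were added at preset concentrations (6 wells each), with 5-fluorouracil as positive reference. After 48 h exposure, MTT in PBS (2.5 mg/mL) was added for 4 h. Formazan was dissolved in DMSO and read at 570 nm. IC50 is the concentration giving 50% survival; results are the mean of three experiments in triplicate.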
As for `CC1=NN(C(=O)CN2CCC(O)CC2)C(c2ccccc2O)C1` (stereo not given), the IC50 (as a rule, the concentration at which inhibition is half-maximal) was 5.71 µM. In other words, the single-digit micromolar range.
The compound `CC1=NN(C(=O)CN2CCCCC2C)C(c2ccccc2O)C1` (stereo not given) registered an IC50 of 11.2 µM.
On the same count and under the same terms, the same measure for `CCC1CCCCN1CC(=O)N1N=C(C)CC1c1ccccc1O` (stereo not given): 12.9 µM.
On the same count and under the same terms, the same measure for `CC1=NN(C(=O)CN2CCC(C)CC2)C(c2ccccc2O)C1` (stereo not given): 4.6 µM; for `CC1=NN(C(=O)CN2CCCCC2C(N)=O)C(c2ccccc2O)C1` (stereo not given): 39.2 µM.
As to `CC1=NN(C(=O)CN2CCC(C(F)(F)F)CC2)C(c2ccccc2O)C1` (stereo not given), the IC50 was determined as 3.22 µM.
Same read-out and setting: the same measure for `CC1=NN(C(=O)CN2CCCCC2[N+](=O)[O-])C(c2ccccc2O)C1` (stereo not given): 30.7 µM; for `CCC1CCCCN1CC(=O)N1N=C(c2cc3ccccc3oc2=O)CC1c1ccccc1` (stereo not given): 6 µM; for `CC1CCN(CC(=O)N2N=C(c3cc4ccccc4oc3=O)CC2c2ccccc2)CC1` (stereo not given): 4.7 µM.
The same measure, in the same setting: the same measure for `O=C(CN1CCC(Br)CC1)N1N=C(c2cc3ccccc3oc2=O)CC1c1ccccc1` (stereo not given): 10.3 µM.
Same read-out and setting: the same measure for `O=c1[nH]cc(F)c(=O)[nH]1` [FLUOROURACIL]: 7.11 µM.

The next test deals with Bcap37. Nature of the test: Cytotoxicity against human Bcap37 cells after 48 hrs by MTT assay. As to conditions: Bcap37, 48 h. It counts as functional, cell-based. An outline of the steps:
as §1
In turn, `CC1=NN(C(=O)CN2CCC(O)CC2)C(c2ccccc2O)C1` (stereo not given) gave an IC50 of 18.7 µM.
Take `CC1=NN(C(=O)CN2CCCCC2C)C(c2ccccc2O)C1` (stereo not given): the IC50 was 16.3 µM. This IC50 and that of the compound before are within 1.5-fold of each other.
Still for that read-out and setting: the same measure for `CCC1CCCCN1CC(=O)N1N=C(C)CC1c1ccccc1O` (stereo not given): 10.7 µM.
Compound `CC1=NN(C(=O)CN2CCC(C)CC2)C(c2ccccc2O)C1` (stereo not given) gave a half-inhibitory concentration (IC50) of 6.81 µM. This IC50 lies about 1.6-fold lower than the previous one.
Still for that read-out and setting: the same measure for `CC1=NN(C(=O)CN2CCCCC2C(N)=O)C(c2ccccc2O)C1` (stereo not given): 41.1 µM; for `CC1=NN(C(=O)CN2CCC(C(F)(F)F)CC2)C(c2ccccc2O)C1` (stereo not given): 8.55 µM.
The same measure, in the same setting: the same measure for `CC1=NN(C(=O)CN2CCCCC2[N+](=O)[O-])C(c2ccccc2O)C1` (stereo not given): 32.3 µM; for `CCC1CCCCN1CC(=O)N1N=C(c2cc3ccccc3oc2=O)CC1c1ccccc1` (stereo not given): 7.3 µM; for `CC1CCN(CC(=O)N2N=C(c3cc4ccccc4oc3=O)CC2c2ccccc2)CC1` (stereo not given): 6.57 µM.
`O=C(CN1CCC(Br)CC1)N1N=C(c2cc3ccccc3oc2=O)CC1c1ccccc1` (stereo not given) showed an IC50 of 8.76 µM.
The same measure, in the same setting: the same measure for `O=c1[nH]cc(F)c(=O)[nH]1` [FLUOROURACIL]: 5.33 µM.

The test system of another test is MGC-803. The experiment in a line: Cytotoxicity against human MGC803 cells after 48 hrs by MTT assay. The class given is functional, cell-based. As to conditions: MGC-803, 48 h. The essentials: as §1
`CC1=NN(C(=O)CN2CCC(O)CC2)C(c2ccccc2O)C1` (stereo not given) showed an IC50 of 4.12 µM. That is a single-digit micromolar value.
Regarding `CC1=NN(C(=O)CN2CCCCC2C)C(c2ccccc2O)C1` (stereo not given), 11.7 µM corresponded to half-maximal inhibition (IC50). This IC50 lies about 2.8-fold higher than the previous one.
Same read-out and setting: the same measure for `CCC1CCCCN1CC(=O)N1N=C(C)CC1c1ccccc1O` (stereo not given): 15.7 µM; for `CC1=NN(C(=O)CN2CCC(C)CC2)C(c2ccccc2O)C1` (stereo not given): 3.55 µM.
On the same count and under the same terms, the same measure for `CC1=NN(C(=O)CN2CCCCC2C(N)=O)C(c2ccccc2O)C1` (stereo not given): 38.8 µM; for `CC1=NN(C(=O)CN2CCC(C(F)(F)F)CC2)C(c2ccccc2O)C1` (stereo not given): 2.64 µM.
On the same count and under the same terms, the same measure for `CC1=NN(C(=O)CN2CCCCC2[N+](=O)[O-])C(c2ccccc2O)C1` (stereo not given): 28.3 µM; for `CCC1CCCCN1CC(=O)N1N=C(c2cc3ccccc3oc2=O)CC1c1ccccc1` (stereo not given): 8.71 µM; for `CC1CCN(CC(=O)N2N=C(c3cc4ccccc4oc3=O)CC2c2ccccc2)CC1` (stereo not given): 3.01 µM.
Consider `O=C(CN1CCC(Br)CC1)N1N=C(c2cc3ccccc3oc2=O)CC1c1ccccc1` (stereo not given), for which the IC50 stood at 7.01 µM.
On the same count and under the same terms, the same measure for `O=c1[nH]cc(F)c(=O)[nH]1` [FLUOROURACIL]: 3.42 µM.

A further test addresses Telomerase reverse transcriptase (Homo sapiens, UniProt O14746). The experiment in a line: Inhibition of telomerase activity in human MGC803 cells after 24 hrs by TRAP-PCR-ELISA assay.
Settings: not given
(In general: In an ELISA, binding on a coated surface is turned into a signal by an enzyme label.)
In turn, `CC1=NN(C(=O)CN2CCC(O)CC2)C(c2ccccc2O)C1` (stereo not given) came in with an IC50 of 9.11 µM.
Still for that read-out and setting: the same measure for `CC1=NN(C(=O)CN2CCC(C)CC2)C(c2ccccc2O)C1` (stereo not given): 5.99 µM.
On the same count and under the same terms, the same measure for `CC1=NN(C(=O)CN2CCC(C(F)(F)F)CC2)C(c2ccccc2O)C1` (stereo not given): 8.81 µM; for `CC1=NN(C(=O)CN2CCCCC2[N+](=O)[O-])C(c2ccccc2O)C1` (stereo not given): 42.1 µM.
On the same count and under the same terms, the same measure for `CC1CCN(CC(=O)N2N=C(c3cc4ccccc4oc3=O)CC2c2ccccc2)CC1` (stereo not given): 2 µM; for `O=C(CN1CCC(Br)CC1)N1N=C(c2cc3ccccc3oc2=O)CC1c1ccccc1` (stereo not given): 4.11 µM; for `CC[n+]1c(-c2ccccc2)c2cc(N)ccc2c2ccc(N)cc21` [HOMIDIUM BROMIDE]: 2.47 µM.
